Bioassay records: PubChem, The Scripps Research Institute Molecular Screening Center
OX1R antag-1: human HCRTR1 antagonism; O43613; CHO/OX1R cells, Fluo-8 calcium fluorescence, orexin A; inhibition, % at 5 µM; hit rate 0.43% among 330,000; AID 434989;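 active means inhibition above its plate's threshold, mean inhibition of all tested compounds on the plate plus 3 SD, cut at about 37% in these data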;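 further: 0% = orexin A challenge wells and 100% = SB-334867-A antagonist wells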
CHO parental Ca: counter-screen for OX1R antagonists: effect in parental CHO cells. parental CHO-K1, ATP-induced calcium, Fluo-8 fluorescence. hit rate 0.63% among 330,000. AID 463079. inhibition, % at 5.6 µM;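 active means inhibition above that plate's mean sample inhibition plus 3 SD, cut at about 26% in these data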;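 further: 0% = ATP-challenged DMSO wells and 100% = DMSO wells without ATP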
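Material: Parental CHO cells | Reagent: ATP | Compound dosing: Single nominal dose of 5.6 µM per compound | Detection: Intracellular calcium via Fluo-8 no-wash fluorescent dye | Read-out: % inhibition of ATP-induced calcium mobilization | Benchmarks: Low control ATP plus DMSO, high control DMSO only | Replicates: Singlicate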
TAAR1 antag: human TAAR1 antagonism | Q96RJ0 | CHO RD-HGA16 TAAR1, Fluo-8 calcium fluorescence, antagonist | inhibition, % at 3 µM | hit rate 1.5% among 360,000;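 active means inhibition above a per-plate cutoff, the mean inhibition of test compounds on that plate plus 3 SD, cut at about 49% in these data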;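 further: 0% = DMSO plus EC80 beta-PEA response and 100% = DMSO alone without agonist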
Target sequence (Q96RJ0 whole entry, looked up): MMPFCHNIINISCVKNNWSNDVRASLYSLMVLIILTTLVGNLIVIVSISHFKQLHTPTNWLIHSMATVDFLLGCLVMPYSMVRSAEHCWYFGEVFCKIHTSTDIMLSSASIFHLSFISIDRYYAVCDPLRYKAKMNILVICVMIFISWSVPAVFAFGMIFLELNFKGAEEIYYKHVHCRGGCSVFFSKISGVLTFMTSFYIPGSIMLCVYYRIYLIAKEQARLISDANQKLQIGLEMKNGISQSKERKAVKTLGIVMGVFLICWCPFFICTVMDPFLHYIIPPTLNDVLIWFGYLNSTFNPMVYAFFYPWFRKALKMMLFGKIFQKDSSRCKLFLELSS
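test system = CHO RD-HGA16 cells bearing hTAAR1 | replication = singlicate | controls = DMSO-only wells and EC80 β-PEA-stimulated wells | reagent = EC80 β-phenethylamine stimulus | read-out basis = percent inhibition of PEA-evoked calcium signal, max/basal emission ratio | schedule = seeding 17-24 h prior, 75-min 37 °C, 30-min RT dye loading | signal = kinetic Fluo-8 calcium fluorescence measurement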
OX1R antag-2: antagonists of human orexin 1 receptor (OX1R); inhibition, % at 6.6 µM; AID 485270; OX1R-expressing cells, FRET antagonist read-out; hit rate 1.8% among 330,000; O43613; in the data active means inhibition mostly above about 38%, no sharp cut-off; inactive means mostly below about 40%;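 further: 0% = agonist challenge alone and 100% = reference antagonist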
TAAR1 ag: human TAAR1 agonism; Q96RJ0; CHO RD-HGA16 TAAR1, Fluo-8 calcium fluorescence; vehicle wells 0%, saturating PEA agonist 100%; activation, % at 3 µM; hit rate 0.99% among 360,000;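 active means activation above the mean activation of all test compounds in the run plus 3 SD, cut at about 38% in these data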
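test system = CHO RD-HGA16 cells carrying human TAAR1 plus Gα16 | schedule = 17-24 h seeding, 75 min 37 °C dye, 30 min RT | compound dosing = 3 µM single concentration | control set = DMSO and PEA EC100 | replicates = n 1 | signal = Fluo-8 fluorescence, 5 s baseline then 140 s kinetic read | measure = percent activation vs PEA EC100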
GPR7 antagonist: human neuropeptides B/W receptor 1 antagonism; AID 1861; GPR7-expressing cells, fluorescence antagonist assay; hit rate 1.1% among 290,000; inhibition, % at 4.4 µM; P48145; in the data active means inhibition above about 16%, passing the limit was not always enough;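 further: cells stimulated with the agonist NPW; 0% = agonist with vehicle and 100% = vehicle without agonist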
Target sequence (P48145 whole entry, looked up): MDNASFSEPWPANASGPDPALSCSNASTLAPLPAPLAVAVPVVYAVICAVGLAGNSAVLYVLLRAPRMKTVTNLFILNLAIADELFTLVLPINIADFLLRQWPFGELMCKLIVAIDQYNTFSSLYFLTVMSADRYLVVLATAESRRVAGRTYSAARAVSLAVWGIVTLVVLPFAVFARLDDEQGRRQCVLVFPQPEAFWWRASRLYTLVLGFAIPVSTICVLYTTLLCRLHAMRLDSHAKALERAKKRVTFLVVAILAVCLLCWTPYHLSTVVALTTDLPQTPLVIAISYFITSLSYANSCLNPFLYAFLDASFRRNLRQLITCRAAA
nonsel antag count: nonselective antagonism, TAAR1 counter-screen; shares compounds with TAAR1 antag; counterscreen cell line, calcium fluorescence, antagonist mode; inhibition, % at 3 µM; hit rate 77% among 2,400; in the data active means inhibition above about 22%;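 further: CHO-Ga16 host cells stimulated with ATP at an EC80 level; 0% = agonist EC80 plus vehicle and 100% = vehicle without agonist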
TAAR1 ant conf: human TAAR1 antagonism, confirmed; AID 651785; inhibition, % at 3 µM; TAAR1-expressing cells, fluorescence antagonist read-out; shares compounds with TAAR1 antag; hit rate 40% among 2,400; in the data active means inhibition above about 49%;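 further: CHO-Ga16 host cells challenged with agonist PEA near its EC80; 0% = agonist at EC80 plus vehicle and 100% = vehicle with no agonist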
Ga16 nonsel ag: counter-screen for TAAR1 antagonists: nonselective Ga16 agonists; Ga16-expressing cells, calcium fluorescence, agonist counterscreen; activation, % at 3 µM; shares compounds with TAAR1 antag; AID 651953; hit rate 18% among 2,400; in the data active means activation above about 12%;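 further: 0% = vehicle wells and 100% = saturating stimulus response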
TAAR1 ag counter: TAAR1 agonism, antagonist counter-screen; shares compounds with TAAR1 antag; hTAAR1 cell line, fluorescence activation, agonist mode; activation, % at 3 µM; hit rate 2% among 2,400; in the data active means activation above about 37%;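 further: CHO cells stably expressing TAAR1 with calcium dye readout; 0% = DMSO vehicle and 100% = full agonist response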
* hit, by the source's call; . = no result shown. In the library only some 4.6% were active in any assay of this set; here they are far more common.

SMILES	OX1R antag-1	CHO parental Ca	TAAR1 antag	OX1R antag-2	TAAR1 ag	GPR7 antagonist	nonsel antag count	TAAR1 ant conf	Ga16 nonsel ag	TAAR1 ag counter
COc1ccc(/C=N/Nc2nc(-c3cccnc3)nc3ccccc23)cc1OC	-22.2	-16.2	71.8*	23.7	18.6	-5.5	29.2*	51.3*	10.4	8.4
CCCCCCN1C=C/C(=C\C=C(C#N)C#N)c2ccccc21	9.6	-0.9	12.8	46.2	9.7	-5.7	.	.	.	.
CCN1C(=O)C(=O)c2cc(C)ccc21	-8.2	-5.7	-5.4	25.4	7.8	.	.	.	.	.
CCCOc1ccccc1C1CC(=O)NC2=C1C(=O)CCC2 (configuration not stated)	-24.9	-6.7	6.0	26.0	11.1	3.4	.	.	.	.
CC(C)(C)c1ccc(C#C[C@@H]2C=C[C@H](O)[C@@H](COC(=O)Nc3ccccc3)O2)cc1	.	.	50.7*	.	13.9	.	25.7*	29.4	3.8	14.2
CC(=O)Oc1ccc(-n2c(=O)c3ccccc3c3ccccc3c2=O)cc1	0.1	-3.9	-13.9	2.3	-1.0	2.5	.	.	.	.
Cc1ccc(C)c(N2CCN(C(=O)CCCOc3cc(=O)n(C)c4ccccc34)CC2)c1	-18.8	-14.4	54.0*	18.0	25.4	-11.3	38.8*	56.5*	12.8*	16.4
CC(C)(C)C(c1nc2ccccc2[nH]1)n1c(-c2cc(Cl)cc(Cl)c2)nc2ccccc21 (configuration not stated)	.	.	-24.6	.	-1.4	.	.	.	.	.
O=S(=O)(c1ccc(Br)cc1)N1CCN=C1SCc1cccc(F)c1	-15.6	-16.1	-9.4	4.3	-0.7	-8.5	.	.	.	.
O=C1NC(=Nc2ccccc2)S/C1=C\c1cccn1-c1ccccc1	17.2	-2.3	72.7*	60.1*	4.4	17.0	32.1*	43.4	2.6	1.8
C=C(C)C(=O)OCC(O)COc1ccc(C(C)(C)c2ccc(OCC(O)COC(=O)C(=C)C)cc2)cc1 (configuration not stated)	25.3	56.8*	91.8*	20.2	14.8	.	55.3*	69.9*	19.3*	27.4
Cc1cc(Cl)ccc1NC(=O)NC1CCN(S(=O)(=O)c2ccc(F)cc2)CC1	-18.7	-5.7	16.7	21.8	4.6	-5.0	.	.	.	.
COc1ccc(C2CC(=O)C(c3cccc(C)c3)=CN2Cc2ccccc2)cc1 (configuration not stated)	.	.	66.0*	.	3.4	.	22.4*	39.7	2.4	1.1
O=C(OCC(=O)N1CCN(C(=O)c2ccco2)CC1)c1cc(-c2cccc(Br)c2)nc2ccccc12	23.7	-22.3	57.8*	61.6*	17.2	-0.2	34.3*	43.5	5.4	0.8
COc1ccc(N2CCN(CC(=O)Nc3ccccc3C(=O)NC(C)c3ccccc3)CC2)cc1 (configuration not stated)	.	.	60.5*	.	16.2	.	14.6	38.8	7.3	16.3
CCOC(=O)C1=C[C@@H](C(C)C)N(S(=O)(=O)c2ccc([N+](=O)[O-])cc2)[C@H]1c1ccccc1	.	.	81.7*	.	-1.9	.	25.5*	45.2	5.1	8.3
C=C(C)COc1ccc(-c2n[nH]c(C)c2-c2ccc(OC)cc2)c(O)c1	-20.1	-0.7	61.5*	26.4	6.7	-24.3	5.9	8.7	7.5	11.1
COc1cc(OC)cc(-c2c(C#Cc3ccsc3)c3cc(-c4cccc5[nH]cc(C=O)c45)ccc3n2C)c1	31.2	6.3	18.3	18.7	2.2	.	.	.	.	.
Cc1cc(C)cc(OCC(=O)Nc2ccc(N3CCN(C(=O)c4ccco4)CC3)cc2)c1	9.6	5.2	74.3*	26.4	22.8	-10.3	43.4*	62.4*	12.1*	8.7
CC(=O)Nc1cccc(NC(=O)Cc2cccs2)c1	-5.9	-9.6	5.5	6.3	-0.5	-15.4	.	.	.	.
Cc1ccc(-c2cc(-c3ccc(F)cc3)c(C#N)c(N)n2)o1	-9.7	0.2	57.0*	6.4	-0.7	-6.0	16.9	35.3	-1.1	-2.2
CCN(CC)c1ncnc2c1ncn2[C@H]1CN(Cc2ccc(OC)cc2)C[C@@H](CO)O1	.	.	-21.7	.	-0.4	.	.	.	.	.
CCNC(=O)N1CCN(c2ccc(N3CCN(Cc4ccccc4)[C@@H](C)C3)c(C)c2)[C@H](C)C1	.	.	16.7	.	4.2	.	.	.	.	.
COc1ccc(-c2cc(-c3ccc(O)cc3)nc(N)c2C#N)cc1OC	-14.3	-18.0	50.4*	6.4	13.4	-0.5	26.2*	46.2	7.7	14.6
Cc1cccc(NC(=O)c2oc3ccc(S(=O)(=O)N4CCOCC4)cc3c2C)c1C	-2.9	-9.8	58.2*	4.7	18.0	-2.6	31.5*	51.2*	9.4	9.2
SMILES	OX1R antag-1	CHO parental Ca	TAAR1 antag	OX1R antag-2	TAAR1 ag	GPR7 antagonist	nonsel antag count	TAAR1 ant conf	Ga16 nonsel ag	TAAR1 ag counter
CN(CCOc1ccc(Cl)cc1)C(=O)c1cc(-c2ccco2)nc2ccccc12	-13.2	-1.8	74.0*	25.3	14.8	.	39.6*	58.9*	9.1	9.4
C#CCNC(=O)c1cc2cccnc2nc1N	.	.	0.7	.	0.4	.	.	.	.	.
O=C(CCN1CCC(c2ccccc2)C1)c1ccccc1 (configuration not stated)	-7.2	-1.7	.	7.6	.	-10.3	.	.	.	.
Cc1ccc(C(=O)Oc2cc(N)n(S(=O)(=O)c3ccc(F)cc3)n2)cc1	-35.2	-28.0	-35.0	34.4	6.7	-1.4	.	.	.	.
O=C(COC(=O)CCc1nc2ccccc2s1)Nc1nc(-c2ccccc2)cs1	-16.9	-11.2	55.1*	7.0	4.1	-8.7	33.0*	36.9	4.4	7.2
O=C1c2ccccc2C(=O)c2c1ccc1c(=O)n(-c3ccccc3)[nH]c21	-17.5	-6.0	2.0	22.8	-2.1	-5.8	.	.	.	.
CS(=O)(=O)N1CCN(c2ccccc2NC(=S)NC(=O)c2ccco2)CC1	-18.3	-20.2	48.6*	-1.9	16.1	-5.3	28.8*	44.3	8.9	7.7
CCCN1C(=O)c2[nH]nc(-c3ccccc3)c2C1c1ccc(Br)cc1 (configuration not stated)	.	.	-31.1	.	-0.7	.	.	.	.	.
COC(=O)[C@]12C[C@H](CC(=O)NCC3CCCCC3)C(=O)N(Cc3ccc4c(c3)OCO4)C1=C[C@H](C(C)(C)C)O[C@@H]2C	.	.	-21.5	.	-0.9	.	.	.	.	.
COc1cc(C(=O)OCC(=O)Nc2nnc(-c3ccccc3)o2)cc(OC)c1OC	-9.7	7.0	-30.8	33.3	3.9	.	.	.	.	.
CCS(=O)(=O)N1Cc2ccccc2CC1C(=O)Nc1nnc(SCc2ccc(F)cc2)s1 (configuration not stated)	-5.0	-15.0	62.1*	5.6	29.8	-1.9	31.8*	43.3	8.7	8.8
